Reference: ChEMBL document CHEMBL1153056, “Identification of MK-1925: a selective, orally active and brain-penetrable opioid receptor-like 1 (ORL1) antagonist” (Bioorg Med Chem Lett, 2009)
Each block holds one compound with its values, some of them ahead of it.

Legend:
[1] = Metabolic stability in cryopreserved human hepatocytes after 30 mins; format: ADME, cell-based, Hepatocyte; settings: read-out: Stability
Nociceptin receptor [2] = target: T1, Nociceptin receptor (Homo sapiens, UniProt P41146); experiment: Antagonist activity at ORL1 receptor by [35S]GTPgammaS binding assay; format: functional
T1 sequence (P41146 whole entry): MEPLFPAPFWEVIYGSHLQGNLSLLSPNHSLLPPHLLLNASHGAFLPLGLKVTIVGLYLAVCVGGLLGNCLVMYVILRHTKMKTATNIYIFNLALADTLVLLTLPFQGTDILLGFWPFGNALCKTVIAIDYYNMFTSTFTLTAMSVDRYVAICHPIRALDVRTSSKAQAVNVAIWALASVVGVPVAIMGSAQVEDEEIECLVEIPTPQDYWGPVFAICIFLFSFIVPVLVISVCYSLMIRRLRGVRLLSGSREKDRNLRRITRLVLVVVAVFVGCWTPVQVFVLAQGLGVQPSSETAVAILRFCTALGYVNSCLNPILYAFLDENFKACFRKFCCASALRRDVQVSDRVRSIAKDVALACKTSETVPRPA

Nociceptin receptor [3] = target: T1, Nociceptin receptor; experiment: Displacement of [125I]Tyr14-NC/OFQ from ORL1 receptor
[4] = Distribution coefficient, log D at pH 7.4 by shake-flask method; format: physicochemical; settings: octanol/water
[5] = Oral bioavailability in rat at 3 mg/kg; format: ADME, organism-based; settings: in vivo
Method in brief: (§1)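 PK run with a 3 mg/kg oral dose and a 1 mg/kg IV dose; values are the mean of n = 3 animals.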

[6] = Inhibition of choline transporter
[7] = Cmax in dog at 3 mg/kg, po; format: ADME, organism-based, Canis lupus familiaris; design: dose 3 mg/kg, route oral; settings: in vivo; method in brief: as §1
[8] = Ratio of drug level in brain to plasma in mouse at 10 mg/kg, po after 60 mins; format: ADME, organism-based; design: dose 10 mg/kg, route oral
Method in brief: (§2)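 Mice received single oral doses (3, 10 or 30 mg/kg). Plasma and brain levels were taken 60 min after dosing. Brain levels were expressed as nmol/g brain, and the b/p ratio was brain level over plasma level.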

[9] = target: Delta-type opioid receptor (Homo sapiens, UniProt P41143); experiment: Displacement of [3H]naltrindole from human cloned delta opioid receptor expressed in CHO cells; format: cell-based
Sequence of Delta-type opioid receptor (P41143 whole entry): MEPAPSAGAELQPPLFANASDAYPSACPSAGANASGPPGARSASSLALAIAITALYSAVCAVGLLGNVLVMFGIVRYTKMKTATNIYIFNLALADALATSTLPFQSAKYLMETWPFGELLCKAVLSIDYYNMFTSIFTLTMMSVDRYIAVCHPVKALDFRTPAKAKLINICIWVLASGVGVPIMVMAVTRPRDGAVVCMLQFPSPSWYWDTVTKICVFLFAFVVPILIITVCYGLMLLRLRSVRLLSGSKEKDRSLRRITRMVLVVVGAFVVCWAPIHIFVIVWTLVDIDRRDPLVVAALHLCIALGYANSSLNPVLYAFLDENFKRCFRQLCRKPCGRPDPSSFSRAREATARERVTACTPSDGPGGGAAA

Mus musculus [10] = experiment: Plasma concentration in mouse at 3 mg/kg, po; format: ADME, organism-based; design: dose 3 mg/kg, route oral; settings: in vivo
Method in brief: (§3)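 Mice dosed orally at 3, 10 or 30 mg/kg. Plasma and brain were sampled 60 min after dosing. Brain level is given as nmol/g brain, and the brain/plasma ratio was derived.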

Brain [11] = experiment: Drug level in mouse brain assessed per gram of tissue at 30 mg/kg, po after 60 mins; format: ADME, organism-based; design: dose 30 mg/kg, route oral; settings: in vivo, 1 h; method in brief: as §3
[12] = Inhibition of choline transporter at 10 uM
[13] = Plasma clearance in rat at 1 mg/kg, iv; format: ADME, organism-based; design: dose 1 mg/kg, route intravenous; method in brief: as §1
[14] = Ratio of drug level in brain to plasma in mouse at 3 mg/kg, po after 60 mins; format: ADME, organism-based; design: dose 3 mg/kg, route oral; method in brief: as §2
Mus musculus [15] = experiment: Reversal of ORL1 agonist-induced locomotor activity in po dosed mouse after 60 mins; format: functional, organism-based
Method in brief: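 Mice received oral doses of 3, 10 or 30 mg/kg against the locomotor-activity reduction produced by an ORL1 agonist, measured over 60 min. Results are expressed as % reversal of the agonist response.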

Mu-type opioid receptor = Mu-type opioid receptor (Homo sapiens, UniProt P35372); experiment: Displacement of [3H]diprenorphin from human cloned mu opioid receptor expressed in CHO cells; format: cell-based
Sequence of Mu-type opioid receptor (P35372 whole entry): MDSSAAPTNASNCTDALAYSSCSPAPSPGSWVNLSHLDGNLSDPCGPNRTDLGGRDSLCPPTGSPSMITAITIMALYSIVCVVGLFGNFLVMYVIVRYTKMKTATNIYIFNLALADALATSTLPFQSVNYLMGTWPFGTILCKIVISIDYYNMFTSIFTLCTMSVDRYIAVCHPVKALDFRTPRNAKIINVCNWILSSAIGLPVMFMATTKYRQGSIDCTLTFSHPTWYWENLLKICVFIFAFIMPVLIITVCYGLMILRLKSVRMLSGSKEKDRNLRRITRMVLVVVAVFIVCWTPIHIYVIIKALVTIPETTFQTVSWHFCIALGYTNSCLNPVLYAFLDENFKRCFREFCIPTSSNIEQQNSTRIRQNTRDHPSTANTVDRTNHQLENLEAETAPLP

Mus musculus [16] = experiment: Reversal of ORL1 agonist-induced locomotor activity in mouse at 3 mg/kg, po after 60 mins; format: functional
Method in brief: (§4)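 Mice dosed orally; ORL1 agonist then given to reduce locomotor activity, with activity monitored for 60 min. Result expressed as % reversal of the agonist-induced reduction in locomotor activity.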

[17] = Cmax in rat at 3 mg/kg, po; format: ADME, organism-based; design: dose 3 mg/kg, route oral; settings: in vivo; method in brief: as §1
[18] = Plasma clearance in dog at 1 mg/kg, iv; format: ADME, organism-based, Canis lupus familiaris; design: dose 1 mg/kg, route intravenous; method in brief: as §1
[19] = Half life in dog at 3 mg/kg, po; format: ADME, organism-based, Canis lupus familiaris; design: dose 3 mg/kg, route oral; settings: in vivo; method in brief: as §1
Mus musculus [20] = experiment: Reversal of ORL1 agonist-induced locomotor activity in mouse at 10 mg/kg, po after 60 mins; format: functional; method in brief: as §4
[21] = Ratio of drug level in brain to plasma in mouse at 30 mg/kg, po after 60 mins; format: ADME, organism-based; design: dose 30 mg/kg, route oral; method in brief: as §2
[22] = target: Kappa-type opioid receptor (Homo sapiens, UniProt P41145); experiment: Displacement of [3H]U69593 from human cloned kappa opioid receptor expressed in CHO cells; format: cell-based
Sequence of Kappa-type opioid receptor (P41145 whole entry): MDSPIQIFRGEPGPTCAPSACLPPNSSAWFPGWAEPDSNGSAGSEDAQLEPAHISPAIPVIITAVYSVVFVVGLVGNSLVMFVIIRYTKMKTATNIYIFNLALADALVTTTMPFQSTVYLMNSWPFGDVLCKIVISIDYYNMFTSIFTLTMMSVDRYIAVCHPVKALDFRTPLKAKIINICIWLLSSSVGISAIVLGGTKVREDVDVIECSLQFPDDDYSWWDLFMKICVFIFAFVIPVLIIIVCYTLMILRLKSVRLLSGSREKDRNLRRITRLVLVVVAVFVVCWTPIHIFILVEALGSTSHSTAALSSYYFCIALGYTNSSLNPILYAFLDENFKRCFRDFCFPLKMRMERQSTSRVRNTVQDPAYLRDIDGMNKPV

[23] = Half life in rat at 3 mg/kg, po; format: ADME, organism-based; design: dose 3 mg/kg, route oral; settings: in vivo; method in brief: as §1
[24] = Volume of distribution at steady state in rat at 1 mg/kg, iv; format: ADME, organism-based; design: dose 1 mg/kg, route intravenous; settings: in vivo, read-out: Vdss; method in brief: as §1
Brain [25] = experiment: Drug level in mouse brain assessed per gram of tissue at 3 mg/kg, po after 60 mins; format: ADME, organism-based; design: dose 3 mg/kg, route oral; settings: in vivo, 1 h; method in brief: as §3
[26] = Cmax in anesthetized dog at 10 mg/kg; format: ADME, organism-based, Canis lupus familiaris; design: dose 10 mg/kg; settings: in vivo
Mus musculus [27] = experiment: Plasma concentration in mouse at 30 mg/kg, po; format: ADME, organism-based; design: dose 30 mg/kg, route oral; settings: in vivo; method in brief: as §3
Mus musculus [28] = experiment: Plasma concentration in mouse at 10 mg/kg, po; format: ADME, organism-based; design: dose 10 mg/kg, route oral; settings: in vivo; method in brief: as §3
[29] = AUC (0 to infinity) in dog at 3 mg/kg, po; format: ADME, organism-based, Canis lupus familiaris; design: dose 3 mg/kg, route oral, time infinity; settings: plasma; method in brief: as §1
Canis familiaris = experiment: Toxicity in anesthetized dog assessed as adverse effect up to 10 mg/kg; format: organism-based, Canis lupus familiaris; design: dose 10 mg/kg; settings: in vivo
Mus musculus [30] = experiment: Reversal of ORL1 agonist-induced locomotor activity in mouse at 30 mg/kg, po after 60 mins; format: functional; method in brief: as §4
[31] = target: Voltage-gated inwardly rectifying potassium channel KCNH2 (Homo sapiens, UniProt Q12809); experiment: Displacement of [35S]MK499 from human ERG expressed in HEK293 cells overexpressing Ikr channel protein; format: cell-based
Sequence of Voltage-gated inwardly rectifying potassium channel KCNH2 (Q12809 whole entry): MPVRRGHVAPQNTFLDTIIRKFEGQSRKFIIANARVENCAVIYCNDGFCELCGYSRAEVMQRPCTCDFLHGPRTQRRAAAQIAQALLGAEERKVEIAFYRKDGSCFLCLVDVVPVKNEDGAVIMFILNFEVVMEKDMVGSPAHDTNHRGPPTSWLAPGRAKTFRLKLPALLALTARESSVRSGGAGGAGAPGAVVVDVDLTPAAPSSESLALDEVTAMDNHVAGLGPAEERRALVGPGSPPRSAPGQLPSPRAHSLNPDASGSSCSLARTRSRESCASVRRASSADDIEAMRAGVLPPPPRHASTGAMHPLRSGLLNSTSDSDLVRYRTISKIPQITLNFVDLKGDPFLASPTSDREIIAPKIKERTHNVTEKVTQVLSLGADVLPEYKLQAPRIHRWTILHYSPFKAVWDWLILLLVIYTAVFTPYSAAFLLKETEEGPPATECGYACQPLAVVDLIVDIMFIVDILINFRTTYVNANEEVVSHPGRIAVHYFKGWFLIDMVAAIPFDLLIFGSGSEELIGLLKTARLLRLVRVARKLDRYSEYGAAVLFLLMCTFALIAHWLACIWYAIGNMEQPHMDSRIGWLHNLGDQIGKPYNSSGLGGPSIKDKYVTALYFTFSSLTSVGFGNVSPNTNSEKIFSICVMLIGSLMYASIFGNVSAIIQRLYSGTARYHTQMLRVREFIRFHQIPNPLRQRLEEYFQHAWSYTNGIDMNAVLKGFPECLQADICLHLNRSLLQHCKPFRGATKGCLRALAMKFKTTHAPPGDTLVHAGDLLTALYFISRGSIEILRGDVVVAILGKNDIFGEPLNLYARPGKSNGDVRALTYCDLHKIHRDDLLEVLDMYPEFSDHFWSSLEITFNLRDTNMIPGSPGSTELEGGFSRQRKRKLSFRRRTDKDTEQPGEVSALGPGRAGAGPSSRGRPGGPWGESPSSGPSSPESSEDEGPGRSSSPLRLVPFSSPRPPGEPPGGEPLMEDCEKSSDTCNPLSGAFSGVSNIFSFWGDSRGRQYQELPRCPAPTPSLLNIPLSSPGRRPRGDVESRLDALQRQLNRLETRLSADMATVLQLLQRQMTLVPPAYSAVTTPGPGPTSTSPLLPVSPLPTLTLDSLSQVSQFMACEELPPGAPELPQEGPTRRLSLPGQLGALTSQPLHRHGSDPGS
Method in brief: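 Membranes from HEK 293 cells stably transfected with the hERG gene and expressing the I_Kr channel protein; [³⁵S]-radiolabeled MK499 displaced.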

[32] = Oral bioavailability in dog at 3 mg/kg; format: ADME, organism-based, Canis lupus familiaris; settings: in vivo; method in brief: as §1
Brain [33] = experiment: Drug level in mouse brain assessed per gram of tissue at 10 mg/kg, po after 60 mins; format: ADME, organism-based; design: dose 10 mg/kg, route oral; settings: in vivo, 1 h; method in brief: as §3
[34] = AUC (0 to infinity) in rat at 3 mg/kg, po; format: ADME, organism-based; design: time infinity, dose 3 mg/kg, route oral; settings: plasma; method in brief: as §1
[35] = Volume of distribution at steady state in dog at 1 mg/kg, iv; format: ADME, organism-based, Canis lupus familiaris; design: dose 1 mg/kg, route intravenous; settings: in vivo, read-out: Vdss; method in brief: as §1

remaining at 0.5 h [1]: 40%
IC50 (Nociceptin receptor [2]): 2.5 nM
IC50 (Nociceptin receptor [3]): 9.3 nM
Structure (SMILES): Cn1nc(CN[C@H]2CC[C@@H](F)C2)c(Cl)c1-c1cc(F)cc(F)c1

remaining at 0.5 h [1]: 56%
IC50 (Nociceptin receptor [2]): 2.5 nM
logD [4]: 1.9
IC50 (Nociceptin receptor [3]): 3.1 nM
Structure (SMILES): Cc1c(CN[C@H]2CC[C@@H](F)C2)nn(C)c1-c1cc(F)cc(F)c1

remaining at 0.5 h [1]: 25%
IC50 (Nociceptin receptor [2]): 2.2 nM
IC50 (Nociceptin receptor [3]): 4.3 nM
Structure (SMILES): Cc1ncc(-c2c(C)c(CN[C@H]3CC[C@@H](F)C3)nn2C)cc1F

remaining at 0.5 h [1]: 39%
bioavailability [5]: 3.2%
Structure (SMILES): Cc1ncc(-c2c(C)c(CN[C@H]3CC[C@@H](F)C3)nn2-c2ncccc2Cl)cc1F

logD [4]: 1.3
IC50 (Nociceptin receptor [3]): 15 nM
Structure (SMILES): Cc1c(CN[C@H]2CC[C@@H](F)C2)nn(CCO)c1-c1cc(F)cc(F)c1

IC50 (Nociceptin receptor [2]): 6.5 nM
IC50 (Nociceptin receptor [3]): 6.4 nM
Structure (SMILES): Cc1c(CN[C@H]2CC[C@@H](F)C2)nn(C)c1-c1ccc(F)c(F)c1

IC50 (Nociceptin receptor [3]): 210 nM
Structure (SMILES): Cc1c(CN[C@H]2CC[C@@H](F)C2)nn(C)c1-c1cc(F)cc(C(F)(F)F)c1

Structure (SMILES): Cc1c(CN[C@H]2CC[C@@H](F)C2)nn(CCC#N)c1-c1cc(F)cc(F)c1
IC50 [6]: 3700 nM
Cmax [7]: 2.6 µM
Kp at 1 h [8]: 1.62
remaining at 0.5 h [1]: 77%
bioavailability [5]: 21%
IC50 [9]: > 10000 nM
concentration (Mus musculus [10]): 0.016 µM
Drug uptake (Brain [11]): 3.02 nmol/g
inhibition [12]: 50%
clearance [13]: 4.98 L/h/kg
Kp at 1 h [14]: 3.42
Activity (Mus musculus [15]): Dose-dependent effect
logD [4]: 1.5
IC50 (Mu-type opioid receptor): > 10000 nM
Activity (Mus musculus [16]): 17%
Cmax [17]: 0.4 µM
clearance [18]: 2.22 L/h/kg
half-life [19]: 2.8 h
Activity (Mus musculus [20]): 81%
Kp at 1 h [21]: 1.84
IC50 [22]: 9800 nM
half-life [23]: 0.7 h
Vd [24]: 5.2 L/kg
Drug uptake (Brain [25]): 0.035 nmol/g
Cmax [26]: 9.7 µM
concentration (Mus musculus [27]): 1.63 µM
concentration (Mus musculus [28]): 0.315 µM
AUC(0-inf) [29]: 1300 nM·h
Activity (Canis familiaris): Non-toxic
Activity (Mus musculus [30]): 112%
IC50 [31]: 9500 nM
bioavailability [32]: 62%
Drug uptake (Brain [33]): 0.516 nmol/g
AUC(0-inf) [34]: 300 nM·h
Vd [35]: 3.5 L/kg

logD [4]: 1.4
IC50 (Nociceptin receptor [3]): 12 nM
Structure (SMILES): CC(=O)Cn1nc(CN[C@H]2CC[C@@H](F)C2)c(C)c1-c1cc(F)cc(F)c1

IC50 (Nociceptin receptor [3]): 17 nM
Structure (SMILES): Cc1c(CN[C@H]2CC[C@@H](F)C2)nn(C)c1-c1cc(F)cc(Cl)c1

remaining at 0.5 h [1]: 39%
IC50 (Nociceptin receptor [2]): 1 nM
IC50 (Nociceptin receptor [3]): 1.4 nM
Structure (SMILES): COCc1c(CN[C@H]2CC[C@@H](F)C2)nn(C)c1-c1cc(F)cc(F)c1

IC50 (Nociceptin receptor [2]): 0.61 nM
IC50 (Nociceptin receptor [3]): 2 nM
Structure (SMILES): CCn1nc(CN[C@H]2CC[C@@H](F)C2)c(C)c1-c1cnc(C)c(F)c1

remaining at 0.5 h [1]: 21%
IC50 (Nociceptin receptor [2]): 7.8 nM
IC50 (Nociceptin receptor [3]): 9.9 nM
Structure (SMILES): Cc1ncc(-c2[nH]nc(CN[C@H]3CC[C@@H](F)C3)c2C)cc1F

logD [4]: < 1
IC50 (Nociceptin receptor [3]): 33 nM
Structure (SMILES): Cc1c(CN[C@H]2CC[C@@H](F)C2)nn(CCS(C)(=O)=O)c1-c1cc(F)cc(F)c1

IC50 (Nociceptin receptor [2]): 13 nM
IC50 (Nociceptin receptor [3]): 15 nM
Structure (SMILES): Cc1c(CN[C@H]2CC[C@@H](F)C2)nn(C)c1-c1cc(F)c(F)c(F)c1
